Source: PubChem (several laboratories)
ATG4B inh = ATG4B (human) cysteine protease inhibition; Q9Y4P1; ATG4B cleavage of LC3-PLA2, NBD-HPC fluorescence, 1 h; inhibition, % at 8.33 µM; 340,000 compounds, 0.51% hits; AID 504462; in the data active means inhibition above about 40%
Rin1 Abl inh = inhibitors of human Rin1-Abl protein interaction; TR-FRET Rin1/Abl binding, biochemical; inhibition, % at 7.35 µM; 360,000 compounds, 0.4% hits; AID 588664; in the data active means inhibition above about 5%, passing the limit was not always enough
UCH37 DUB inh = inhibitors of human deubiquitinating enzyme UCH37; Q9Y5K5; purified proteasome/UCH37, Ub-AMC cleavage fluorescence; inhibition, % (concentration not given with the values); 330,000 compounds, 0.33% hits;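 active means mean inhibition over replicate wells above about 20%, limit read from the data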;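 further: 0% = compound-free wells with enzyme and 100% = wells lacking proteasome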
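system = Proteasome-associated human UCH37 deubiquitinase | amount = 0.15 nM proteasome as dispensed | medium = pH 7.4 Tris-HCl (50 mM) with ovalbumin, ATP-MgCl2, DTT | incubation = 30 min preincubation with enzyme, 25 min cleavage at room temperature | detection = AMC fluorescence 355/460 nm | read-out basis = percent inhibition | controls = no-proteasome and no-compound wells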
TbMetRS inhib = blocks T. brucei methionyl-tRNA synthetase activity; purified T. brucei MetRS, ATP depletion, Kinase-Glo luminescence; inhibition, % at 11.9 µM; 360,000 compounds, 0.4% hits; AID 624268;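 active means inhibition above a per-plate cutoff of the control wells' mean inhibition plus 3 SD, cut at about 5.5% in these data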;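 further: 0% = DMSO wells median and 100% = median of wells with control inhibitor compound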
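Material – parasite MetRS enzyme · Medium – HEPES-MgCl2-KCl buffer plus DTT, spermine, BSA, pyrophosphatase · Reagent – ATP, methionine and E. coli bulk tRNA substrates · Times – 15 min enzyme-compound preincubation, 2 h reaction, 10 min detection, 25 °C · Measured by – luminescence of leftover ATP · Evaluation – percent inhibition relative to median high and low control wells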
Rin1 Abl conf = Rin1-Abl interaction inhibition confirmation; inhibition, % at 7.35 µM; 1,300 compounds, 49% hits; TR-FRET Rin1-Abl binding, purified proteins; AID 602124; shares compounds with Rin1 Abl inh
GFP quencher = GFP fluorescence interference artifact; shares compounds with Rin1 Abl inh; inhibitors/quenchers counterscreen; inhibition, % at 6.75 µM; 1,300 compounds, 8.5% hits; AID 602125;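 further: ABL1-eGFP fusion protein alone without its partner RIN1-SBP; 0% = protein with vehicle and 100% = wells lacking protein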
GFP quench dose = counter-screen for Rin1-Abl inhibitors: GFP quenchers, dose response; shares compounds with Rin1 Abl inh; GFP fluorescence interference/quenching counterscreen; IC50, µM; 230 tested, under 10 active; call rule not given here;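 further: ABL1-eGFP fusion protein alone without its RIN1 binding partner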
Starred values were filed as active, the others as inactive; / = no result given. This is a sample that favours compounds with a hit; in the whole collection about 1.4% have one here. Unless noted, no stated cut-off is given here; in the data, active means inhibition above about 6.5%; inactive means the rest.

SMILES	ATG4B inh	Rin1 Abl inh	UCH37 DUB inh	TbMetRS inhib	Rin1 Abl conf	GFP quencher	others
CCc1ccc(C(=O)C(C)OC(=O)Cn2cnc3c2c(=O)n(C)c(=O)n3C)cc1 (stereo not given)	2	2	2	-1	/	/
COC(=O)c1nc2ccccn2c1F	-4	3	-6	-1	/	/
CNc1nc(OC)nc(N(C#N)CN2C(=O)c3ccccc3S2(=O)=O)n1	0	19*	4	-1	1	0
CCO[C@H]1OC(C(=O)NCc2nc3ccccc3[nH]2)=C[C@@H](C)[C@@H]1CCCO	-5	4	5	2	/	/
CCSCCOC(=O)C1=C(C)NC2=C(C(=O)CCC2)C1c1coc2ccccc2c1=O (stereo not given)	-2	20*	7	-2	30*	0	GFP quench dose=>68
CCOc1ccc2c(ccc(/C=C/c3cc(C)c4cccnc4c3O)[n+]2C)c1	31	40*	/	0	56*	59*
CSc1nc2sc3c(c2c(=O)[nH]1)CCCC3	4	-5	-3	-1	/	/
CCOC(=O)C1(Cc2ccc(OC)cc2)CCN(C(=O)CN2CCCCC2=O)CC1	12	9.9*	6	-1	1	-2
COc1ccc(NC(=O)CN(C)C2CCCCC2)cc1Cl	-7	-2	4	0	/	/
Cc1cc(C)c(C#N)c(SCC(=O)N(CCC#N)c2ccc3c(c2)OCCO3)n1	-13	5	6	0	/	/
O=C(CC1C(=O)NCCN1Cc1cccc(Oc2ccccc2)c1)NCC1CCOCC1 (stereo not given)	-4	3	-2	-1	/	/
O=C(Nc1ccn(CCCN2CCC(N3CCOCC3)CC2)c(=O)n1)OCc1ccccc1	/	11*	/	-1	6.9*	-1
CCN(CC)C(=O)CSc1nc(COc2ccccc2)nc2ccccc12	-10	42*	3	-1	37*	0
CC1CCCC(C)N1S(=O)(=O)c1ccc(NC(=O)CNCC2CCCO2)cc1 (stereo not given)	11	1	3	0	/	/
CCOC(=O)N1CCN(CCC(=O)Nc2ccc(Br)c(C)c2)CC1	-12	8.9*	4	-1	11*	2
CCNC(=S)N/N=C/c1cc(C)ccc1C	-6	1	/	0	/	/
CC1(C)CC2(CC(C)(C)N1)OC(=O)N1CCc3ccccc3C12C (stereo not given)	-3	2	2	-1	/	/
COc1ccc(CCN(C)C/C=C/c2ccccc2)cc1OC	-14	1	2	0	/	/
CN(CCc1ccccc1)C(=O)c1ccc(NC(=O)Cc2ccc(NC(=O)C3CCN(C(=O)C4CCC4)CC3)cc2)cc1	-11	27*	5	0	26*	2	GFP quench dose=>67
Cc1oc2nc(SCCCC(=O)NCCO)nc(N)c2c1C	-7	36*	-3	-1	42*	1	GFP quench dose=>68
COc1ccccc1/C=C/CN1CCC(Oc2ccc(C(=O)N3CCCCC3)cc2)CC1	10	10*	1	-1	8.4*	-1
COC(=O)C1CCN(C(=O)COC(=O)Cc2c[nH]c3ccccc23)CC1	0	5.2*	3	-2	0	-4
O=C(c1ccc(OC2CCN(C/C=C/c3ccccc3)CC2)cc1)N1CCCCC1	4	6.3*	4	0	0	0
CCN(CC)C(=O)N1CCN(C)CC1	4	-2	2	-1	/	/
CCOc1ccc(CCNC(=O)COC(=O)COc2ccc(Cl)cc2)cc1OCC	-9	1	5	0	/	/
SMILES	ATG4B inh	Rin1 Abl inh	UCH37 DUB inh	TbMetRS inhib	Rin1 Abl conf	GFP quencher	others
CC(NC(=O)Cn1nc(-c2ccccc2)ccc1=O)c1ccccc1 (stereo not given)	-2	-4	2	1	/	/
COc1ccc(Nc2nc(OC)nc(OC)n2)cc1	4	-1	0	-1	/	/
CCCCN(C)C(=O)c1nc2ccccn2c1CNC1CCC1	11	2	1	-1	/	/
COc1ccc(CC(=O)NNC(=S)NC(=O)c2cccnc2)cc1	-1	6.8*	6	0	0	2
O=C(CS(=O)c1ccc(F)cc1)Nc1ccccc1Cl (stereo not given)	-6	0	/	0	/	/
CS(=O)(=O)c1ccc(NC(=O)c2cccc(-n3cnnn3)c2)cc1	-4	5	-3	0	/	/
N#CCCN(C(=O)CSc1ncccn1)c1ccc2c(c1)OCCO2	2	8.2*	1	0	8.8*	-1
CCCOc1ccc(N2CC(C(=O)NC(C)C)CC2=O)cc1 (stereo not given)	-12	2	4	-1	/	/
Cc1cc(C)c(CN2CCN(CCCn3ccc(NC(=O)OCc4ccccc4)nc3=O)CC2)c(C)c1	-7	7.9*	/	-1	8.0*	2
COc1ccc(OC)c(CNC(=O)CCN2C(=O)COc3ccccc32)c1	3	0	-1	-1	/	/
COc1ccccc1CNc1nc(NCCN2CCNC2=O)c2sccc2n1	/	12*	/	0	6.9*	-1
COc1ccc(C(C)C)cc1-c1cc(C(=O)NCc2cc(C(F)(F)F)cc(C(F)(F)F)c2)[nH]n1	/	1	/	0	/	/
C[C@H](CO)N1C[C@H](C)[C@@H](CN(C)Cc2ccc(Cl)c(Cl)c2)Oc2c(NC(=O)c3ccncc3)cccc2C1=O	-5	13*	1	0	8.7*	1
O=C(Nc1ccc(F)cc1)N1CCN2C(=O)c3ccccc3C12c1ccccc1 (stereo not given)	-8	-2	5	0	/	/
CC1(C(=O)NN=Cc2ccc3c(c2)OCO3)CC1(Br)Br (stereo not given)	/	/	3	/	/	/
CCOc1nc(Nc2ccc(OC)cc2)nc(OCC)n1	-3	9.2*	3	-1	3	-1
COc1ccc(NC(=O)C[C@H]2C(=O)N(Cc3ccccc3)C[C@@H]2c2ccc(OC)cc2)cc1	/	-2	/	0	/	/
C[C@H](CO)N1C[C@H](C)[C@@H](CN(C)Cc2ccc(-c3ccccc3)cc2)Oc2c(NS(=O)(=O)c3cn(C)cn3)cccc2C1=O	-16	36*	-5	0	29*	-2
CN1CCN(C(=O)c2cccc(-c3cc(O)c4ncccc4c3)c2)CC1	-3	26*	4	0	33*	7.4*
COc1ccc(C)cc1NC(=O)CN(C)C1CCCCC1	7	15*	4	0	-1	-1
COc1ccc(OCC(=O)Nc2nc3ccccc3[nH]2)cc1	-13	0	1	0	/	/
O=C(O)CSCc1cn2cc(Cl)ccc2n1	-9	-1	-2	0	/	/
CC(=O)c1ccc(N(CC(=O)NC2CCCC2)C(=O)c2ccc(C)s2)cc1	-5	1	-1	3	/	/
Oc1cc2c(cc1O)C1c3ccc(O)c(O)c3OCC1(O)C2 (stereo not given)	-23	31*	3	-2	31*	20*
